According to ChEMBL document CHEMBL4433213, “Investigation on 2',3'-O-Substituted ATP Derivatives and Analogs as Novel P2X3 Receptor Antagonists” (ACS Med Chem Lett, 2019):
Activity calls are given as the source filed them. The calls are words filed in the database; no cut-off is given here.

Key:
[1] = biological target: T1, P2X purinoceptor 1 (Homo sapiens) (UniProt P51575); experiment: Antagonist activity at human P2X1R transfected in human 1321N1 cells assessed as inhibition of ATP-induced calcium influx relative to control; type: cell-based; conditions: concentration not given here
T1 sequence (whole entry): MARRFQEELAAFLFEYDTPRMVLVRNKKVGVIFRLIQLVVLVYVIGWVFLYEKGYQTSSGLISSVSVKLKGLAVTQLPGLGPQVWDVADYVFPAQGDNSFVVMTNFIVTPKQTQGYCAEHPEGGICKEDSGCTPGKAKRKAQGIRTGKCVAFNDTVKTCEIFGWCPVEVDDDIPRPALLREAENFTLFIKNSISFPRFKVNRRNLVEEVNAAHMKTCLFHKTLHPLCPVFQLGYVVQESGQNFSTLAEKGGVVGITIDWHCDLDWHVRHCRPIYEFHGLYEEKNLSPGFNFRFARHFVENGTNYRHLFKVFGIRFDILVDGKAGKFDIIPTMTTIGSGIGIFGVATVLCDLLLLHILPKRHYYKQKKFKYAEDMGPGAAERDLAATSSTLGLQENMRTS
Procedure, shortened: (§1)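 1321N1 astrocytoma cells stably expressing human P2X1, P2X2, P2X3 or P2X4 receptor. Calcium influx was induced by ATP at the EC80 for each subtype. Results are given as IC50 (μM) or % inhibition at the indicated concentration.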

[2] = biological target: T2, P2X purinoceptor 3 (Homo sapiens, UniProt P56373); experiment: Antagonist activity at human P2X3R transfected in human 1321N1 cells assessed as inhibition of ATP-induced calcium influx; type: cell-based; procedure, shortened: as §1
T2 sequence (P56373 whole entry): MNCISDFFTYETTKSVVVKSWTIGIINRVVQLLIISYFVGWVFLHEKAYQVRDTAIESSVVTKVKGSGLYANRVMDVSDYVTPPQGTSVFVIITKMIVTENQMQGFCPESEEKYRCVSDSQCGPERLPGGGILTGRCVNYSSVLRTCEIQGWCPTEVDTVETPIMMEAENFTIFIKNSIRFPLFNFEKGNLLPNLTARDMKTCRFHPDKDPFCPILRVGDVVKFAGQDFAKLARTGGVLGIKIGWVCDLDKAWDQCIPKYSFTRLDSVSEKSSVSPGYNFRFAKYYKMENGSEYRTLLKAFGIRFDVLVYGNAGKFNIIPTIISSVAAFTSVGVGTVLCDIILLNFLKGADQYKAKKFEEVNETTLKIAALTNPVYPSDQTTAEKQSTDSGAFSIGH

[3] = species on record: Mus musculus; experiment: Antagonist activity at GABAA receptor in mouse TG sensory neurons assesed as inhibition of GABAA receptor agonist GABA-evoked currents at 1 uM pre-applied before GABA addition
Procedure, shortened: (§2)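 In mouse trigeminal sensory neurons, test compound was preapplied at 1 μM, then 10 μM GABA (GABAA) or 10 μM 5-HT (5-HT3) was applied. Current amplitudes were normalized to the control current evoked by the same agonist alone. N = 5 cells.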

[4] = biological target: T3, 5-hydroxytryptamine receptor 3A (Mus musculus) (UniProt P23979); experiment: Antagonist activity at 5-HT3 receptor in mouse TG sensory neurons assessed as inhibition of 5-HT3 receptor agonist 5-HT-evoked currents at 1 uM pre-applied before 5-HT addition; procedure, shortened: as §2
T3 sequence (whole entry): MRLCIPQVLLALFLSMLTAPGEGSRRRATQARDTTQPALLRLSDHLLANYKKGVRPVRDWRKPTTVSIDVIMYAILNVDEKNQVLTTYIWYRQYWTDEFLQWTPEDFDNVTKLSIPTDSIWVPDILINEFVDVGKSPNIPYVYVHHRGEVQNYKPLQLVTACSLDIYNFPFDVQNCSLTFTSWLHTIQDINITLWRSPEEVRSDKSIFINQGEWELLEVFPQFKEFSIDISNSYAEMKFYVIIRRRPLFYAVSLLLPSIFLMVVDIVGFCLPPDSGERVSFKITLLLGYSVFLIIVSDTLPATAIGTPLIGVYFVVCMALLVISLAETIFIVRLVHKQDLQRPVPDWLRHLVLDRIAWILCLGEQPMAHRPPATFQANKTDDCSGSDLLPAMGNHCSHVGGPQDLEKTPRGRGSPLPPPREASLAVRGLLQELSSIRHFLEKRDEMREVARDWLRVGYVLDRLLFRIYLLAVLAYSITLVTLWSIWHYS

[5] = biological target: T4, P2X purinoceptor 3 (Mus musculus) (UniProt Q3UR32); experiment: Antagonist activity at P2X3R in mouse TG sensory neurons assessed as inhibition of P2X3R agonist alpha,beta-meATP-induced current at 1 uM at -65 mV holding potential by whole cell voltage clamp method relative to control
T4 sequence (whole entry): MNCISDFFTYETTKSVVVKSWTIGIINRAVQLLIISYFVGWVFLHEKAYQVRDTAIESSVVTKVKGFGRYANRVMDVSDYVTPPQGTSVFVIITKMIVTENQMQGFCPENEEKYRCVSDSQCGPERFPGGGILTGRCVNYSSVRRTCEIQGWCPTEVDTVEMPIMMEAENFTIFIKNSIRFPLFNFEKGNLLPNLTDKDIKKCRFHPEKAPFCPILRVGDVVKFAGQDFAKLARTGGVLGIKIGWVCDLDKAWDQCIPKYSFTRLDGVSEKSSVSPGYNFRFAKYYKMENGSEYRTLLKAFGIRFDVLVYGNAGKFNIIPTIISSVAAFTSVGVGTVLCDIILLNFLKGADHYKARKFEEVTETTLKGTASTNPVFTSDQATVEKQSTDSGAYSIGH
Procedure, shortened: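 Mouse trigeminal sensory neurons were recorded by whole-cell patch clamp. Test compound (0.001–10 μM) was applied before 10 μM α,β-meATP, and inhibition of the agonist-evoked P2X3 current was measured. IC50 was taken from concentration–inhibition curves. N = 5–6 cells.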

[6] = biological target: T5, P2X purinoceptor 3 (Homo sapiens) (UniProt P56373); experiment: Antagonist activity at human P2X3R transfected in human 1321N1 cells assessed as inhibition of ATP-induced calcium influx relative to control; type: cell-based; conditions: concentration not given here; procedure, shortened: as §1
T5 sequence (whole entry): T2 sequence (P56373 whole entry)

[7] = biological target: T6, P2X purinoceptor 4 (Homo sapiens) (UniProt Q99571); experiment: Antagonist activity at human P2X4R transfected in human 1321N1 cells assessed as inhibition of ATP-induced calcium influx relative to control; type: cell-based; conditions: concentration not given here; procedure, shortened: as §1
T6 sequence (whole entry): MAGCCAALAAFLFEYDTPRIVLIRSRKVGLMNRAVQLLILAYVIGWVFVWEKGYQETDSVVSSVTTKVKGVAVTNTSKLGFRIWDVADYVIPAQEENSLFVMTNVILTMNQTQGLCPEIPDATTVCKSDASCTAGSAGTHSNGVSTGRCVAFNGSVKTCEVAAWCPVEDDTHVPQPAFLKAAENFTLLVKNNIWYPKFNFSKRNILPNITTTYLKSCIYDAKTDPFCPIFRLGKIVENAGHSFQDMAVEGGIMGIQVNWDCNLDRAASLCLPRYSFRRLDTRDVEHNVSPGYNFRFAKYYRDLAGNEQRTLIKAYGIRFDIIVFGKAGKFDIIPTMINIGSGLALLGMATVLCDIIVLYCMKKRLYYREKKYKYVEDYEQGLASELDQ

[8] = species on record: Homo sapiens; experiment: Selectivity ratio of IC50 for human P2X1R transfected in human […] 1321N1 cells to IC50 for human transfected in human 1321N1 cells; type: cell-based
[9] = species on record: Homo sapiens; experiment: Selectivity ratio of IC50 for human P2X4R transfected in human […] 1321N1 cells to IC50 for human transfected in human 1321N1 cells; type: cell-based

Compound | inhibition [1] [%] | IC50 [2] [µM] | inhibition [3] | inhibition [4] | inhibition [5] [%] | inhibition [6] [%] | inhibition [7] [%] | Ratio IC50 [8] | Ratio IC50 [9]
Nc1ncnc2c1ncn2[C@@H]1O[C@H](COP(=O)(O)CP(=O)(O)OP(=O)(O)O)[C@H]2OC3(CCCCC3)O[C@H]21 | -1 | 17.5 | inactive | inactive | – | – | – | – | –
Nc1ncnc2c1ncn2[C@@H]1O[C@H](COP(=O)(O)OP(=O)(O)OP(=O)(O)O)[C@H]2OCO[C@H]21 | 1 | > 100 | – | – | 25 | 8 | 12 | – | –
CC1(C)O[C@@H]2[C@H](O1)[C@@H](COP(=O)(O)OP(=O)(O)OP(=O)(O)O)O[C@H]2n1cnc2c(N)ncnc21 | – | 4.11 | inactive | inactive | – | – | – | 10 | 12
